Assay results from ChEMBL document CHEMBL4118130, “Modular synthesis of new C-aryl-nucleosides and their anti-CML activity” (Bioorg Med Chem Lett, 2018).
Active and inactive are the calls of the source. The rule behind the calls is not given here.

Tests used:
[1] = system: K562; test: Cytotoxicity in drug sensitive human K562 cells assessed as reduction in cell viability at 10 uM incubated for 48 hrs by XTT assay relative to imatinib; format: functional
[2] = system: K562; test: Cytotoxicity in drug sensitive human K562 cells assessed as reduction cell viability incubated for 48 hrs by XTT assay; format: functional, cell-based; conditions: for IC50: K562, 48 h
Summary of the method: (§1)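 K562-S (imatinib-sensitive) or K562-R (imatinib-resistant) CML cells were exposed to a range of concentrations for 48 h. Viability was read by XTT, and the IC50 was derived from the dose-response.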

[3] = system: K-562R; test: Cytotoxicity in imatinib-resistant human K562R cells assessed as reduction cell viability incubated for 48 hrs by XTT assay; format: functional, cell-based; summary of the method: as §1
[4] = system: K562; test: Potency index, ratio of IC50 for AICAR to IC50 for test compound in drug sensitive human K562 cells assessed as reduction cell viability incubated for 48 hrs by XTT assay; format: functional
[5] = system: K562; test: Induction of apoptosis in drug sensitive human K562 cells assessed as induction of caspase-3 cleavage after 6 hrs by Western blot method; format: functional, cell-based
Summary of the method: (§2)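 Cell lysates were probed by western blot for procaspase 3 and for PARP, its preferred substrate, in K562-S and K562-R cells. Cleavage was scored after 6 h and 24 h of treatment.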

[6] = system: K562; test: Induction of apoptosis in drug sensitive human K562 cells assessed as induction of PARP cleavage after 6 hrs by Western blot method; format: functional, cell-based; summary of the method: as §2
[7] = system: K-562R; test: Induction of apoptosis in imatinib-resistant human K562R cells assessed as induction of caspase-3 cleavage after 6 hrs by Western blot method; format: functional, cell-based; summary of the method: as §2
[8] = system: K-562R; test: Induction of apoptosis in imatinib-resistant human K562R cells assessed as induction of PARP cleavage after 6 hrs by Western blot method; format: functional, cell-based; summary of the method: as §2
[9] = system: K562; test: Induction of apoptosis in drug sensitive human K562 cells assessed as induction of caspase-3 cleavage after 24 hrs by Western blot method; format: functional, cell-based; summary of the method: as §2
[10] = system: K562; test: Induction of apoptosis in drug sensitive human K562 cells assessed as induction of PARP cleavage after 24 hrs by Western blot method; format: functional, cell-based; summary of the method: as §2
[11] = system: K-562R; test: Induction of apoptosis in imatinib-resistant human K562R cells assessed as induction of caspase-3 cleavage after 24 hrs by Western blot method; format: functional, cell-based; summary of the method: as §2
[12] = system: K-562R; test: Induction of apoptosis in imatinib-resistant human K562R cells assessed as induction of PARP cleavage after 24 hrs by Western blot method; format: functional, cell-based; summary of the method: as §2
[13] = system: K562; test: Inhibition of autophagy in drug sensitive human K562 cells assessed as reduction in LC3-II accumulation by Western blot method; format: functional, cell-based
Summary of the method: (§3)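 Western blot of LC3 lipidation and cleavage, scored as conversion of LC3-I to LC3-II, in K562-S and K562-R cells. Untreated cells served as the baseline for LC3-II accumulation.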

[14] = system: K-562R; test: Inhibition of autophagy in imatinib-resistant human K562R cells assessed as reduction in LC3-II accumulation by Western blot method; format: functional, cell-based; summary of the method: as §3

Row | Structure (SMILES) | Activity [1] | also measured
1 | COc1ccc(C#Cc2ccccc2)cc1[C@@H]1O[C@H](COC(C)=O)[C@@H](OC(C)=O)[C@H]1OC(C)=O | inactive | –
2 | COc1ccc(-c2cccc3ccccc23)cc1[C@@H]1O[C@H](COC(C)=O)[C@@H](OC(C)=O)[C@H]1OC(C)=O | >30% | –
3 | COc1ccc(-c2ccc3[nH]ccc3c2)cc1[C@@H]1O[C@H](CO)[C@@H](O)[C@H]1O | Active | –
4 | COc1ccc(C#Cc2ccc(F)cc2)cc1[C@@H]1O[C@H](COC(C)=O)[C@@H](OC(C)=O)[C@H]1OC(C)=O | Active | –
5 | COc1ccc(-c2cc3ccccc3s2)cc1[C@@H]1O[C@H](CO)[C@@H](O)[C@H]1O | 16% | –
6 | COc1ccc(-c2cccs2)cc1[C@@H]1O[C@H](CO)[C@@H](O)[C@H]1O | Active | –
7 | COc1ccc(C#Cc2ccsc2)cc1[C@@H]1O[C@H](COC(C)=O)[C@@H](OC(C)=O)[C@H]1OC(C)=O | inactive | –
8 | COc1ccc(-c2cccs2)cc1[C@@H]1O[C@H](COC(C)=O)[C@@H](OC(C)=O)[C@H]1OC(C)=O | >30% | –
9 | COc1ccc(-c2ccc(C)cc2)cc1[C@@H]1O[C@H](COC(C)=O)[C@@H](OC(C)=O)[C@H]1OC(C)=O | Active | –
10 | COc1ccc(C#Cc2ccc(F)cc2)cc1[C@@H]1O[C@H](CO)[C@@H](O)[C@H]1O | Active | –
11 | Cc1ccc(NC(=O)c2ccc(CN3CCN(C)CC3)cc2)cc1Nc1nccc(-c2cccnc2)n1 [IMATINIB] | – | IC50 [2]: 1.1 µM; IC50 [3]: > 50 µM
12 | COc1ccc(-c2ccccc2)cc1[C@@H]1O[C@H](CO)[C@@H](O)[C@H]1O | Active | –
13 | COc1ccc(C#Cc2ccc(C)cc2)cc1[C@@H]1O[C@H](CO)[C@@H](O)[C@H]1O | Active | –
14 | COc1ccc(-c2ccco2)cc1[C@@H]1O[C@H](COC(C)=O)[C@@H](OC(C)=O)[C@H]1OC(C)=O | Active | –
15 | COc1ccc(C#Cc2ccc(OC)c([C@@H]3O[C@H](COC(C)=O)[C@@H](OC(C)=O)[C@H]3OC(C)=O)c2)cc1 | >30% | –
16 | COc1ccc(C#Cc2ccc(C)cc2)cc1[C@@H]1O[C@H](COC(C)=O)[C@@H](OC(C)=O)[C@H]1OC(C)=O | Active | –
17 | COc1ccc(-c2ccc3[nH]ccc3c2)cc1[C@@H]1O[C@H](COC(C)=O)[C@@H](OC(C)=O)[C@H]1OC(C)=O | Active | –
18 | COc1ccc(-c2ccc(C)cc2)cc1[C@@H]1O[C@H](CO)[C@@H](O)[C@H]1O | Active | –
19 | COc1ccc(-c2cccc3ccccc23)cc1[C@@H]1O[C@H](CO)[C@@H](O)[C@H]1O | Active | –
20 | COc1ccc(C#Cc2ccccc2)cc1[C@@H]1O[C@H](CO)[C@@H](O)[C@H]1O | Active | –
21 | NC(=O)c1ncn([C@@H]2O[C@H](CO)[C@@H](O)[C@H]2O)c1N [ACADESINE] | – | IC50 [3]: 800 µM
22 | COc1ccc(C#Cc2ccc(OC)c([C@@H]3O[C@H](CO)[C@@H](O)[C@H]3O)c2)cc1 | Active | –
23 | COc1ccc(-c2ccco2)cc1[C@@H]1O[C@H](CO)[C@@H](O)[C@H]1O | Active | –
24 | COc1ccc(-c2cccn2C)cc1[C@@H]1O[C@H](COC(C)=O)[C@@H](OC(C)=O)[C@H]1OC(C)=O | Active | –
25 | COc1ccc(C#Cc2ccsc2)cc1[C@@H]1O[C@H](CO)[C@@H](O)[C@H]1O | Active | –
26 | COc1ccc(-c2cc3ccccc3s2)cc1[C@@H]1O[C@H](COC(C)=O)[C@@H](OC(C)=O)[C@H]1OC(C)=O | >30 - 80% | Activity [2]: Dose-dependent effect; IC50 [2]: 4 µM; IC50 [3]: 2.9 µM; Ratio IC50 [4]: 200; Activity [5]: inactive; Activity [6]: inactive; Activity [7]: inactive; Activity [8]: inactive; Activity [9]: inactive; Activity [10]: inactive; Activity [11]: inactive; Activity [12]: inactive; inhibition [13]: Active; inhibition [14]: Active
27 | COc1ccc(-c2ccccc2)cc1[C@@H]1O[C@H](COC(C)=O)[C@@H](OC(C)=O)[C@H]1OC(C)=O | Active | –
28 | COc1ccc(-c2cccn2C)cc1[C@@H]1O[C@H](CO)[C@@H](O)[C@H]1O | Active | –
